According to ChEMBL document CHEMBL1157072 (Bioorg Med Chem, 2010):
≈ marks a conversion by molar mass, not a printed value. Calls of active or inactive are those of the source. The rule behind the calls is not given here.

Key:
Staphylococcus aureus [1] = assay: Upregulation of mepA gene expression in MBX-1090-resistant Staphylococcus aureus isolate d20A1 at 50 ug/ml by RT-PCR analysis relative to wild type; type: functional
Staphylococcus aureus [2] = assay: Upregulation of mepB gene expression in MBX-1090-resistant Staphylococcus aureus isolate d20A1 at 50 ug/ml by RT-PCR analysis relative to wild type; type: functional
Staphylococcus aureus [3] = assay: Upregulation of conventional hypothetical protein mRNA expression in MBX-1090-resistant Staphylococcus aureus isolate d20A1 at 50 ug/ml by RT-PCR analysis relative to wild type; type: functional
Staphylococcus aureus [4] = assay: Modulation of protein A gene expression in MBX-1090-resistant Staphylococcus aureus isolate d20A1 at 50 ug/ml by RT-PCR analysis relative to wild type; type: functional
Staphylococcus aureus [5] = assay: Downregulation of ribH gene expression in MBX-1090-resistant Staphylococcus aureus isolate d20A1 at 50 ug/ml by RT-PCR analysis relative to wild type; type: functional
Staphylococcus aureus [6] = assay: Downregulation of ribA gene expression in MBX-1090-resistant Staphylococcus aureus isolate d20A1 at 50 ug/ml by RT-PCR analysis relative to wild type; type: functional
Staphylococcus aureus [7] = assay: Downregulation of ribE gene expression in MBX-1090-resistant Staphylococcus aureus isolate d20A1 at 50 ug/ml by RT-PCR analysis relative to wild type; type: functional
Staphylococcus aureus [8] = assay: Downregulation of ribD gene expression in MBX-1090-resistant Staphylococcus aureus isolate d20A1 at 50 ug/ml by RT-PCR analysis relative to wild type; type: functional
Staphylococcus aureus [9] = assay: Antibacterial activity against Staphylococcus aureus NCTC 8325 after 16 to 20 hrs by broth microdilution method; type: functional
Method in brief: (§1)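 Broth microdilution in cation-adjusted Mueller Hinton broth. Compounds were serially diluted twofold in DMSO at 50-fold final strength (2% DMSO final). The inoculum was 1 × 10^4 cells per well. Plates were incubated at 37 °C for 16–20 h, and growth was read as absorbance at 600 nm.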

Staphylococcus aureus [10] = assay: Antibacterial activity against Staphylococcus aureus NCTC 8325 after 16 to 20 hrs by broth microdilution method in presence of efflux pump inhibitor reserpine; type: functional
Method in brief: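 Broth microdilution in cation-adjusted MHB with reserpine at 20 µg/ml final in the medium as efflux inhibitor. Twofold DMSO dilutions were made (2% DMSO final) with 1 × 10^4 cells per well. Incubation was 37 °C for 16–20 h, with growth read at 600 nm.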

Staphylococcus aureus [11] = assay: Antibacterial activity against Staphylococcus aureus NCTC 8325 harboring genetic deletion of mepR gene after 16 to 20 hrs by broth microdilution method; type: functional; method in brief: as §1
Staphylococcus aureus [12] = assay: Antibacterial activity against Staphylococcus aureus NCTC 8325 harboring genetic deletion of mepRA gene after 16 to 20 hrs by broth microdilution method; type: functional; method in brief: as §1
Staphylococcus aureus [13] = assay: Antibacterial activity against Staphylococcus aureus NCTC 8325 carrying expression vector pG154 after 16 to 20 hrs by broth microdilution method; type: functional; method in brief: as §1
Staphylococcus aureus [14] = assay: Antibacterial activity against Staphylococcus aureus NCTC 8325 carrying expression vector pG154 after 16 to 20 hrs by broth microdilution method in presence of anhydrous tetracycline; type: functional
Method in brief: (§2)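 Broth microdilution in cation-adjusted MHB containing anhydrous tetracycline at 100 ng/ml final to induce the pG154 expression vector. Twofold DMSO compound dilutions were used (2% DMSO final) with 1 × 10^4 cells per well. Incubation was 37 °C for 16–20 h, and absorbance was read at 600 nm.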

Staphylococcus aureus [15] = assay: Antibacterial activity against Staphylococcus aureus NCTC 8325 carrying expression vector pG154 with mepA gene after 16 to 20 hrs by broth microdilution method; type: functional; method in brief: as §1
Staphylococcus aureus [16] = assay: Antibacterial activity against Staphylococcus aureus NCTC 8325 carrying expression vector pG154 with mepA gene after 16 to 20 hrs by broth microdilution method in presence of anhydrous tetracycline; type: functional; method in brief: as §2
Staphylococcus aureus [17] = assay: Antibacterial activity against Staphylococcus aureus NCTC 8325 harboring genetic deletion of mepRA gene and carrying expression vector pG154 after 16 to 20 hrs by broth microdilution method; type: functional; method in brief: as §1
Staphylococcus aureus [18] = assay: Antibacterial activity against Staphylococcus aureus NCTC 8325 harboring genetic deletion of mepRA gene and carrying expression vector pG154 after 16 to 20 hrs by broth microdilution method in presence of anhydrous tetracycline; type: functional; method in brief: as §2
Staphylococcus aureus [19] = assay: Antibacterial activity against Staphylococcus aureus NCTC 8325 harboring genetic deletion of mepRA gene and carrying expression vector pG154 with mepA gene after 16 to 20 hrs by broth microdilution method; type: functional; method in brief: as §1
Staphylococcus aureus [20] = assay: Antibacterial activity against Staphylococcus aureus NCTC 8325 harboring genetic deletion of mepRA gene and carrying expression vector pG154 with mepA gene after 16 to 20 hrs by broth microdilution method in presence of anhydrous tetracycline; type: functional; method in brief: as §2
[21] = Selectivity ratio of MIC for MBX-1090-resistant Staphylococcus aureus isolate d20A1 to MIC for Staphylococcus aureus NCTC 8325; type: functional
Method in brief: (§3)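 Ratio of resistant-mutant MIC to NCTC 8325 MIC. Both MICs came from broth microdilution in cation-adjusted MHB with 2% DMSO final and 1 × 10^4 cells per well, incubated at 37 °C for 16–20 h and read at 600 nm.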

Staphylococcus aureus [22] = assay: Upregulation of mepR gene expression in MBX-1090-resistant Staphylococcus aureus isolate d20A1 at 50 ug/ml by RT-PCR analysis relative to wild type; type: functional
Staphylococcus aureus [23] = assay: microbe, parasite or virus in culture; conditions: isolate d20A1
Staphylococcus aureus [24] = assay: Selectivity ratio of MIC for Staphylococcus aureus NCTC 8325 harboring genetic deletion of mepRA gene and carrying expression vector pG154 with mepA gene in presence of anhydrous tetracycline to MIC for Staphylococcus aureus NCTC 8325 harboring genetic deletion of mepRA gene and carrying expression vector pG154 with mepA gene; type: functional
Method in brief: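 Ratio of the MIC with anhydrous tetracycline (100 ng/ml final, induces pG154-mepA) to the MIC without it. Both came from broth microdilution in cation-adjusted MHB with 2% DMSO and 1 × 10^4 cells per well, incubated at 37 °C for 16–20 h and read at 600 nm.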

Staphylococcus aureus [25] = assay: Induction of mepA gene expression in Staphylococcus aureus NCTC 8325 at 0.5 ug/ml by RT-PCR analysis; type: functional, organism-based
Method in brief: (§4)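 NCTC 8325 diluted 1/200 in TSB and grown at 37 °C (250 rpm) to OD600 0.3. 5 ml aliquots exposed 3 h to compound or DMSO (2% final), triplicate cultures pooled. RNA was DNase-treated and 1 µg primed with random hexamers for cDNA, with a no-RT control. mepA signal normalized to rho, untreated set to 1. Mean of three experiments ± SD.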

Staphylococcus aureus [26] = assay: Induction of mepR gene expression in Staphylococcus aureus NCTC 8325 at 0.5 ug/ml by RT-PCR analysis; type: functional, organism-based
[27] = Dissociation constant, pKa of the compound; type: physicochemical
Staphylococcus aureus [28] = assay: Antibacterial activity against Staphylococcus aureus NCTC 8325 carrying shuttle vector pMC-SK after 16 to 20 hrs by broth microdilution method; type: functional; method in brief: as §1
Staphylococcus aureus [29] = assay: Antibacterial activity against Staphylococcus aureus NCTC 8325 carrying shuttle vector pMC-SK with mepR gene after 16 to 20 hrs by broth microdilution method; type: functional; method in brief: as §1
Staphylococcus aureus [30] = assay: Antibacterial activity against MBX-1090-resistant Staphylococcus aureus isolate d20A1 carrying shuttle vector pMC-SK after 16 to 20 hrs by broth microdilution method; type: functional; method in brief: as §1
Staphylococcus aureus [31] = assay: Antibacterial activity against MBX-1090-resistant Staphylococcus aureus isolate d20A1 carrying shuttle vector pMC-SK with mepR gene after 16 to 20 hrs by broth microdilution method; type: functional; method in brief: as §1
[32] = Selectivity ratio of MIC for MBX-1090-resistant Staphylococcus aureus isolate d20B1 to MIC for Staphylococcus aureus NCTC 8325; type: functional; method in brief: as §3
[33] = Selectivity ratio of MIC for MBX-1090-resistant Staphylococcus aureus isolate d20C1 to MIC for Staphylococcus aureus NCTC 8325; type: functional; method in brief: as §3
Staphylococcus aureus [34] = assay: Induction of mepA gene expression in Staphylococcus aureus NCTC 8325 at 0.8 ug/ml by RT-PCR analysis; type: functional, organism-based; method in brief: as §4
Staphylococcus aureus [35] = assay: Induction of mepR gene expression in Staphylococcus aureus NCTC 8325 at 0.8 ug/ml by RT-PCR analysis; type: functional, organism-based
Staphylococcus aureus [36] = assay: Upregulation of mepR gene expression in MBX-1090-resistant Staphylococcus aureus isolate d20A1 at 0.8 ug/ml by RT-PCR analysis relative to wild type; type: functional
Staphylococcus aureus [37] = assay: Upregulation of mepA gene expression in MBX-1090-resistant Staphylococcus aureus isolate d20A1 at 0.8 ug/ml by RT-PCR analysis relative to wild type; type: functional
Staphylococcus aureus [38] = assay: Upregulation of mepB gene expression in MBX-1090-resistant Staphylococcus aureus isolate d20A1 at 0.8 ug/ml by RT-PCR analysis relative to wild type; type: functional
Staphylococcus aureus [39] = assay: Upregulation of conventional hypothetical protein mRNA expression in MBX-1090-resistant Staphylococcus aureus isolate d20A1 at 0.8 ug/ml by RT-PCR analysis relative to wild type; type: functional
Staphylococcus aureus [40] = assay: Downregulation of protein A gene expression in MBX-1090-resistant Staphylococcus aureus isolate d20A1 at 0.8 ug/ml by RT-PCR analysis relative to wild type; type: functional
Staphylococcus aureus [41] = assay: Downregulation of ribH gene expression in MBX-1090-resistant Staphylococcus aureus isolate d20A1 at 0.8 ug/ml by RT-PCR analysis relative to wild type; type: functional
Staphylococcus aureus [42] = assay: Downregulation of ribA gene expression in MBX-1090-resistant Staphylococcus aureus isolate d20A1 at 0.8 ug/ml by RT-PCR analysis relative to wild type; type: functional
Staphylococcus aureus [43] = assay: Downregulation of ribE gene expression in MBX-1090-resistant Staphylococcus aureus isolate d20A1 at 0.8 ug/ml by RT-PCR analysis relative to wild type; type: functional
Staphylococcus aureus [44] = assay: Downregulation of ribD gene expression in MBX-1090-resistant Staphylococcus aureus isolate d20A1 at 0.8 ug/ml by RT-PCR analysis relative to wild type; type: functional

| SMILES | MIC (Staphylococcus aureus [9]) [µg/mL] | MIC (Staphylococcus aureus [10]) [µg/mL] | MIC (Staphylococcus aureus [11]) [µg/mL] | MIC (Staphylococcus aureus [12]) [µg/mL] | MIC (Staphylococcus aureus [13]) [µg/mL] | MIC (Staphylococcus aureus [14]) [µg/mL] | MIC (Staphylococcus aureus [15]) [µg/mL] | MIC (Staphylococcus aureus [16]) [µg/mL] | MIC (Staphylococcus aureus [17]) [µg/mL] | MIC (Staphylococcus aureus [18]) [µg/mL] | MIC (Staphylococcus aureus [19]) [µg/mL] | MIC (Staphylococcus aureus [20]) [µg/mL] | Selectivity ratio [21] | MIC (Staphylococcus aureus [23]) [µg/mL] | other results |
| --- | --- | --- | --- | --- | --- | --- | --- | --- | --- | --- | --- | --- | --- | --- | --- |
| Cn1cc(NC(=O)c2cc(NC(=O)c3cc(NC=O)cn3C)cn2C)cc1C(=O)NCCC(=N)N [STALLIMYCIN] | 50 (≈ 104 µM) | 50 | 100 (≈ 208 µM) | 100 (≈ 208 µM) | 50 (≈ 104 µM) | 50 | 50 (≈ 104 µM) | 50 | 50 (≈ 104 µM) | 50 | 50 (≈ 104 µM) | 50 | 4 | 200 (≈ 415 µM) | fold change (FC) (Staphylococcus aureus [1]): 72.6; fold change (FC) (Staphylococcus aureus [2]): 25.5; fold change (FC) (Staphylococcus aureus [3]): 14.2; fold change (FC) (Staphylococcus aureus [4]): 2; fold change (FC) (Staphylococcus aureus [5]): 2.7; fold change (FC) (Staphylococcus aureus [6]): 1.9; fold change (FC) (Staphylococcus aureus [7]): 1.5; fold change (FC) (Staphylococcus aureus [8]): 1.6; fold change (FC) (Staphylococcus aureus [22]): 39.2 |
| c1cc2cc(-c3ccc4cc(C5=NCCN5)[nH]c4c3)[nH]c2cc1C1=NCCN1 | 0.5 (≈ 1.36 µM) | 0.25 | 1 (≈ 2.71 µM) | 0.5 (≈ 1.36 µM) | 0.5 (≈ 1.36 µM) | 0.5 | 0.5 (≈ 1.36 µM) | 4 | 0.5 (≈ 1.36 µM) | 0.5 | 0.5 (≈ 1.36 µM) | 1 | 4 | 2 (≈ 5.43 µM) | Selectivity ratio (Staphylococcus aureus [24]): 2; Activity (Staphylococcus aureus [25]): Active; Activity (Staphylococcus aureus [26]): Active |
| C(=C\c1cc2ccc(C3=NCCN3)cc2[nH]1)/c1cc2ccc(C3=NCCN3)cc2[nH]1 | 1 (≈ 2.53 µM) | 0.5 | 4 (≈ 10.1 µM) | 1 (≈ 2.53 µM) | 1 (≈ 2.53 µM) | 1 | 1 (≈ 2.53 µM) | 8 | 1 (≈ 2.53 µM) | 1 | 1 (≈ 2.53 µM) | 4 | 8 | 8 (≈ 20.3 µM) | pKa [27]: 9.6; MIC (Staphylococcus aureus [28]): 1 µg/mL (≈ 2.53 µM); MIC (Staphylococcus aureus [29]): 1 µg/mL (≈ 2.53 µM); MIC (Staphylococcus aureus [30]): 8 µg/mL (≈ 20.3 µM); MIC (Staphylococcus aureus [31]): 1 µg/mL (≈ 2.53 µM); Selectivity ratio [32]: 8; Selectivity ratio [33]: 8; Activity (Staphylococcus aureus [34]): inactive; Activity (Staphylococcus aureus [35]): inactive; fold change (FC) (Staphylococcus aureus [36]): 1.7; fold change (FC) (Staphylococcus aureus [37]): 2; fold change (FC) (Staphylococcus aureus [38]): 1; fold change (FC) (Staphylococcus aureus [39]): 15.3; fold change (FC) (Staphylococcus aureus [40]): 3.1; fold change (FC) (Staphylococcus aureus [41]): 1.9; fold change (FC) (Staphylococcus aureus [42]): 3; fold change (FC) (Staphylococcus aureus [43]): 2.6; fold change (FC) (Staphylococcus aureus [44]): 1.4 |
